Results reported in ChEMBL document CHEMBL3286282, “Synthesis and antiproliferative activity of novobiocin analogues as potential hsp90 inhibitors” (Eur J Med Chem, 2014).
Values belong to the molecule of their own block, whether it stands above or below them. Active and inactive are the calls of the source. No cut-off for these calls is given here.

Columns and labels:
[1] = Retardation factor of the compound using c-hexane/AcOEt at ratio of 8:2 as solvent system; assay type: physicochemical
[2] = Retardation factor of the compound using CH2Cl2/AcOEt at ratio of 95:5 as solvent system; assay type: physicochemical
MCF7 [3] = experiment: Antiproliferative activity against ER-positive human MCF7 cells assessed as cell viability at 0.1 mM after 72 hrs by MTT assay; assay type: functional; conditions: MCF7, 72 h, read-out: Activity
Procedure, shortened: (§1)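 MCF-7 (ER-positive) cells in DMEM with 2 mM L-glutamine, penicillin/streptomycin and 10% charcoal-treated FCS, seeded at 2500-5000 cells/well. Drugs added 24 h later in serial dilutions from 10 mM DMSO stocks, then exposed 72 h. MTT (500 µg/mL) for 3 h at 37 °C, formazan dissolved in DMSO, A570 read minus A650. Sextuplicates, three experiments.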

[4] = Retardation factor of the compound using c-hexane/AcOEt at ratio of 6:4 as solvent system; assay type: physicochemical
[5] = Retardation factor of the compound using Et2O/c-hexane at ratio of 8:2 as solvent system; assay type: physicochemical
[6] = molecular target: Heat shock protein HSP 90-beta (Homo sapiens) (UniProt P08238); experiment: Inhibition of HSP90 in human MCF7 cells assessed as ER-alpha degradation at 100 uM after 24 hrs by western blot analysis; assay type: cell-based
Sequence of Heat shock protein HSP 90-beta (Homo sapiens) (P08238 whole entry): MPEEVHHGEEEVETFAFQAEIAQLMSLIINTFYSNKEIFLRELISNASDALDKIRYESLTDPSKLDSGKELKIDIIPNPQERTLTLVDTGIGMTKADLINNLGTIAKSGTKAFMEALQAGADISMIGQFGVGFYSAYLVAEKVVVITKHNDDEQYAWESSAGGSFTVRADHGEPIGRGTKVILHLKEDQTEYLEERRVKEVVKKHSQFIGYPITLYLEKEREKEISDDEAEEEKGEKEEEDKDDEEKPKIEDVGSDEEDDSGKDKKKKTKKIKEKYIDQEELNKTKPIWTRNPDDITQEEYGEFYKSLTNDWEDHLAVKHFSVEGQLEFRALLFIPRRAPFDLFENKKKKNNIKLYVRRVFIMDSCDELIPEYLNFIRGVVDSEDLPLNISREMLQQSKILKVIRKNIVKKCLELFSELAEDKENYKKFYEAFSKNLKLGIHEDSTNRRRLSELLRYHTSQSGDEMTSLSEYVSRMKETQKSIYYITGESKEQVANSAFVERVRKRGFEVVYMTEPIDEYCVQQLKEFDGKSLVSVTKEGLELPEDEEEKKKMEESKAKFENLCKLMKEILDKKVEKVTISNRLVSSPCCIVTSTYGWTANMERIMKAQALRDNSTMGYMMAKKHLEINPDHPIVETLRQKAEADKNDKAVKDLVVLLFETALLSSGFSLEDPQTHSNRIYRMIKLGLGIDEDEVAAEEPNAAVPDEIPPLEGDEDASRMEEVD
Procedure, shortened: (§2)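 MCF-7 cells grown to 50% confluence, exposed to 100 µM for 24 h with or without MG132 (5 µM). Lysed in Tris-HCl pH 7.5/NaCl/EGTA/Triton X-100 buffer with phosphatase and protease inhibitors. 20 µg protein run on SDS-PAGE. ERα probed with D12 monoclonal antibody (1 µg/mL, overnight 4 °C), detected by biotin/avidin-peroxidase. Nonspecific band used as loading control; DMSO as vehicle.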

[7] = Retardation factor of the compound using CH2Cl2/AcOEt at ratio of 9:1 as solvent system; assay type: physicochemical
MCF7 [8] = experiment: Growth inhibition of ER-positive human MCF7 cells after 72 hrs by MTT assay; assay type: functional; conditions: MCF7, 72 h; procedure, shortened: as §1
[9] = Retardation factor of the compound using CH2Cl2 as solvent system; assay type: physicochemical
MCF7 [10] = experiment: Growth inhibition of Faslodex-resistant human MCF7 cells after 72 hrs by MTT assay; assay type: functional; conditions: MCF7, 72 h
Procedure, shortened: (§3)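 ER-negative MDA-MB-231 cells and tamoxifen- or Faslodex-resistant MCF-7 cells, grown in DMEM with 10% charcoal-treated FCS and seeded at 2500-5000 cells/well. Drug serial dilutions added after 24 h from 10 mM DMSO stocks. After 72 h, MTT at 500 µg/mL for 3 h at 37 °C, then A570 read minus A650.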

RPMI-8226 = experiment: Growth inhibition of human RPMI8226 cells after 72 hrs by MTS assay; assay type: functional; conditions: RPMI-8226, 72 h
Procedure, shortened: (§4)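 Myeloma RPMI 8226 and LP-1 cells and prostate PC-3 cells, grown in RPMI 1640 with 2 mM L-glutamine and 10% heat-inactivated FBS, seeded at 2500-5000 cells/well. Drug dilutions added after 24 h. After 72 h, MTS reagent added and A492 read 2 or 3 h later. Run in triplicate, with each experiment done at least twice. GI50 taken relative to vehicle-treated cells.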

LP-1 = experiment: Growth inhibition of human LP-1 cells after 72 hrs by MTS assay; assay type: functional; conditions: LP-1, 72 h; procedure, shortened: as §4
PC-3 = experiment: Growth inhibition of human PC3 cells after 72 hrs by MTS assay; assay type: functional; conditions: PC-3, 72 h; procedure, shortened: as §4
MCF7 [11] = experiment: Cell cycle arrest in human MCF7 cells assessed as accumulation at subG1 phase at 100 uM after 48 hrs by flow cytometry (reference value: 5%); assay type: functional
Procedure, shortened: (§5)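 MCF-7 cells at 1.3 x 10^5 cells/mL exposed to 100 µM for 48 or 72 h, with DMSO control. Cells fixed in PBS/ethanol (30/70), then 10^4 cells incubated 30 min in PBS/0.2% Triton X-100/1 mM EDTA with propidium iodide (50 µg/mL) and RNase (0.5 mg/mL). Flow cytometry gave % cells per phase, with sub-G1 counted as apoptotic. Mean of two independent experiments.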

MCF7 [12] = experiment: Cell cycle arrest in human MCF7 cells assessed as accumulation at subG1 phase at 100 uM after 72 hrs by flow cytometry (reference value: 9.5%); assay type: functional; procedure, shortened: as §5
MCF7 [13] = experiment: Cell cycle arrest in human MCF7 cells assessed as accumulation at G0/G1 phase at 100 uM after 48 hrs by flow cytometry (reference value: 87%); assay type: functional; procedure, shortened: as §5
MCF7 [14] = experiment: Cell cycle arrest in human MCF7 cells assessed as accumulation at G0/G1 phase at 100 uM after 72 hrs by flow cytometry (reference value: 60.5%); assay type: functional; procedure, shortened: as §5
MCF7 [15] = experiment: Cell cycle arrest in human MCF7 cells assessed as accumulation at S phase at 100 uM after 48 hrs by flow cytometry (reference value: 6%); assay type: functional; procedure, shortened: as §5
MCF7 [16] = experiment: Cell cycle arrest in human MCF7 cells assessed as accumulation at S phase at 100 uM after 72 hrs by flow cytometry (reference value: 20.5%); assay type: functional; procedure, shortened: as §5
MCF7 [17] = experiment: Cell cycle arrest in human MCF7 cells assessed as accumulation at G2/M phase at 100 uM after 48 hrs by flow cytometry (reference value: 7%); assay type: functional; procedure, shortened: as §5
MCF7 [18] = experiment: Cell cycle arrest in human MCF7 cells assessed as accumulation at G2/M phase at 100 uM after 72 hrs by flow cytometry (reference value: 19%); assay type: functional; procedure, shortened: as §5
[19] = molecular target: Heat shock protein HSP 90-beta (Homo sapiens) (UniProt P08238); experiment: Inhibition of HSP90 in human MCF7 cells assessed as ER-alpha degradation at 100 uM after 24 hrs by western blot analysis in presence of proteasome inhibitor MG132; assay type: cell-based; procedure, shortened: as §2
[20] = molecular target: Heat shock protein HSP 90-beta (Homo sapiens) (UniProt P08238); experiment: Inhibition of HSP90 in human MCF7 cells assessed as induction of Her2 degradation at 100 uM after 24 hrs by western blot analysis; assay type: cell-based
[21] = molecular target: Heat shock protein HSP 90-beta (Homo sapiens) (UniProt P08238); experiment: Inhibition of HSP90 in human MCF7 cells assessed as induction of Raf degradation at 100 uM after 24 hrs by western blot analysis; assay type: cell-based
[22] = molecular target: Heat shock protein HSP 90-beta (Homo sapiens) (UniProt P08238); experiment: Inhibition of HSP90 in human MCF7 cells assessed as induction of Cdk4 degradation at 100 uM after 24 hrs by western blot analysis; assay type: cell-based
MCF7 [23] = experiment: Ratio of novobiocin GI50 to compound GI50 for human MCF7 cells; assay type: functional
MDA-MB-231 = experiment: Growth inhibition of ER-negative human MDA-MB-231 cells after 72 hrs by MTT assay; assay type: functional; conditions: MDA-MB-231, 72 h; procedure, shortened: as §3
MCF7 [24] = experiment: Growth inhibition of tamoxifen-resistant human MCF7 cells after 72 hrs by MTT assay; assay type: functional; conditions: MCF7, 72 h; procedure, shortened: as §3

SMILES: COc1c(Br)cc2c(OC)c(NC(=O)c3ccc4c(c3)CCC(C)(C)O4)c(=O)oc2c1C
Rf [1]: 0.19
Rf [2]: 0.59
viability at 100 µM (MCF7 [3]): 90%

SMILES: Cc1ccc(S(=O)(=O)Oc2c(NC(=O)c3ccc4c(c3)CCC(C)(C)O4)c(=O)oc3c(C)c(O)c(Br)cc23)cc1
Rf [4]: 0.39
viability at 100 µM (MCF7 [3]): 65%

SMILES: Cc1c(O)ccc2c(OS(=O)(=O)c3cccs3)c(NC(=O)c3ccc4c(c3)CCC(C)(C)O4)c(=O)oc12
Rf [7]: 0.23
viability at 100 µM (MCF7 [3]): 62%

SMILES: CC(=O)OC[C@H]1O[C@@H](Oc2ccc3c(OS(=O)(=O)c4ccc(C)cc4)c(NC(=O)c4ccc5c(c4)CCC(C)(C)O5)c(=O)oc3c2C)[C@H](OC(C)=O)[C@@H](OC(C)=O)[C@@H]1OC(C)=O
GI50 (MCF7 [10]): 25 µM
GI50 (RPMI-8226): 2.5 µM
GI50 (LP-1): 5 µM
GI50 (PC-3): 25 µM
Activity (MCF7 [11]): 13%
Activity (MCF7 [12]): 27%
Activity (MCF7 [13]): 40%
Activity (MCF7 [14]): 30%
Activity (MCF7 [15]): 5.5%
Activity (MCF7 [16]): 9.5%
Activity (MCF7 [17]): 55%
Activity (MCF7 [18]): 60%
ER-alpha degradation (active/inactive) [6]: Active
inhibition [19]: inactive
inhibition [20]: inactive
inhibition [21]: inactive
inhibition [22]: inactive
Rf [5]: 0.14
Ratio (MCF7 [23]): 40
viability at 100 µM (MCF7 [3]): 10%
GI50 (MCF7 [8]): 6 µM
GI50 (MDA-MB-231): 10 µM
GI50 (MCF7 [24]): 30 µM

The next lines start with results.

Rf [5]: 0.17
SMILES: CC(=O)OC[C@H]1O[C@@H](Oc2ccc3c(N)c(NC(=O)c4ccc5c(c4)CCC(C)(C)O5)c(=O)oc3c2C)[C@H](OC(C)=O)[C@@H](OC(C)=O)[C@@H]1OC(C)=O
viability at 100 µM (MCF7 [3]): 71%

Rf [4]: 0.14
SMILES: Cc1c(O)ccc2c(OS(C)(=O)=O)c(NC(=O)c3ccc4c(c3)CCC(C)(C)O4)c(=O)oc12
viability at 100 µM (MCF7 [3]): 61%

ER-alpha degradation (active/inactive) [6]: Active
Rf [7]: 0.28
GI50 (MCF7 [8]): 64 µM
SMILES: Cc1c(O)ccc2c(OS(=O)(=O)c3ccc4cccnc4c3)c(NC(=O)c3ccc4c(c3)CCC(C)(C)O4)c(=O)oc12
viability at 100 µM (MCF7 [3]): 22%

Rf [2]: 0.5
SMILES: C#Cc1cc2c(OS(=O)(=O)c3ccc(C)cc3)c(NC(=O)c3ccc4c(c3)CCC(C)(C)O4)c(=O)oc2c(C)c1OC
viability at 100 µM (MCF7 [3]): 82%

Rf [9]: 0.2
SMILES: COc1ccc(C#Cc2cc3c(OS(=O)(=O)c4ccc(C)cc4)c(NC(=O)c4ccc5c(c4)CCC(C)(C)O5)c(=O)oc3c(C)c2OC)cc1
viability at 100 µM (MCF7 [3]): 89%
